Measurements pooled from the literature.
Lines come from different studies, so protocols differ.
Target: Serine/threonine-protein kinase ULK2 (ULK2, Homo sapiens, UniProt Q8IYT8)
One construct used (Q8IYT8 1-1036): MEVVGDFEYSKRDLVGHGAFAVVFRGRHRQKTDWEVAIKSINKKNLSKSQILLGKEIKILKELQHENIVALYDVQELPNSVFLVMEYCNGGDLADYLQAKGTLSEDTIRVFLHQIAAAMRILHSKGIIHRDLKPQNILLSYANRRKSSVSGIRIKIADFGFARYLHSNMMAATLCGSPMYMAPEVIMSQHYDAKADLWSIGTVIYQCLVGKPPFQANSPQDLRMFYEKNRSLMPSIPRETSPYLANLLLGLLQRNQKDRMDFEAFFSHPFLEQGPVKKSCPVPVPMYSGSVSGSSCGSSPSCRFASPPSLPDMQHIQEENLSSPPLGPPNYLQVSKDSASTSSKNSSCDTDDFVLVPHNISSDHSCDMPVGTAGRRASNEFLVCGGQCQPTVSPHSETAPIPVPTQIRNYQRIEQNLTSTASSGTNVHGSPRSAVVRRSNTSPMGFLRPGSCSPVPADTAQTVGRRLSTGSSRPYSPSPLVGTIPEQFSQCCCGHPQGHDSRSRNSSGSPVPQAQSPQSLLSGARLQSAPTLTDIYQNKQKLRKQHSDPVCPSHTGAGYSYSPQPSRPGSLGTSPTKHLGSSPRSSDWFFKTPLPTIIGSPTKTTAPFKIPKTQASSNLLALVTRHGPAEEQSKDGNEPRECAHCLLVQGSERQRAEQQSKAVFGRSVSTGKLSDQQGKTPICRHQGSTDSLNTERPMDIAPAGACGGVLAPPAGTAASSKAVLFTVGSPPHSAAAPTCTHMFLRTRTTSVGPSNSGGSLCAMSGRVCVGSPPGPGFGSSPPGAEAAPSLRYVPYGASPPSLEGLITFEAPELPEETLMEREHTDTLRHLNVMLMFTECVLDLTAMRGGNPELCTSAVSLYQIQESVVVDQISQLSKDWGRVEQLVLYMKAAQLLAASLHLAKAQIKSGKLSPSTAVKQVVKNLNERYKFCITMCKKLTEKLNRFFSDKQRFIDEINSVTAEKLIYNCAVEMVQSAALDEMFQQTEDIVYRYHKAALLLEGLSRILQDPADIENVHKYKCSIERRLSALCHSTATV

| SMILES | test | setting | quantity | value |
| --- | --- | --- | --- | --- |
| COc1ncccc1-c1cnn2ccc(N3CCN(C(=O)OC(C)C)CC3)nc12 | binding, competition with immobilised ligand | 1 µM | remaining binding | 70% |
| COc1cc(Nc2ncc(F)c(Nc3ccc4c(n3)NC(=O)C(C)(C)O4)n2)cc(OC)c1OC | binding | 10 µM | inhibition | 100% |
| C#Cc1n[nH]c2c(-c3cn(C(C)c4ccccn4)c(=O)[nH]c3=O)cc(F)cc12 (stereo not drawn) | enzyme activity, inhibitor | 1 µM | inhibition | 8.6% |
| Cn1cncc1[C@](O)(COc1ccc(C#N)cc1-c1ccc(OC(F)(F)F)cc1)c1ccc(C#N)cc1 | cell-free assay, competition with immobilised ligand | 1 µM | remaining binding | 100% |
| C#Cc1n[nH]c2c(-c3cn([C@@H](C)c4ccccc4)c(=O)[nH]c3=O)cc(F)cc12 | enzyme activity, inhibitor | 0.1 µM | inhibition | -3.5% |
| CC(C)(C)c1cc(C=C(C#N)C#N)cc(Br)c1O | enzyme activity, inhibitor | 0.5 µM | remaining activity | 103% |
| Nc1ncc(-c2nc(N3CCOCC3)nc(N3CCOCC3)n2)c(C(F)F)n1 | binding, competition with immobilised ligand | 10 µM | remaining binding | 72% |
| O=c1[nH]c2ccccc2n1C1CCN(Cc2ccc(-c3[nH]c4cc5ncnc5cc4nc3-c3ccccc3)cc2)CC1 | cell-free assay | 0.5 µM | remaining signal | 106% |
| Cc1nn(C)cc1-c1nc2c(N3CCN(Cc4ccc(Cl)cc4)CC3)c(Cl)cnc2[nH]1 | binding, competition with immobilised ligand | 1 µM | remaining binding | 100% |
